pKi: −log10 of the molar value.
How the values were obtained:
[1] = molecular target: T1, GABA-A receptor; alpha-2/beta-3/gamma-2 (Homo sapiens, UniProt P18507+P28472+P47869); experiment: Displacement of [3H]Ro-151788 from human Gamma-aminobutyric acid A receptor alpha-2-beta-3-gamma-2 stably expressed in L(tk-) cells; type: cell-based
T1 sequence (P18507 whole entry): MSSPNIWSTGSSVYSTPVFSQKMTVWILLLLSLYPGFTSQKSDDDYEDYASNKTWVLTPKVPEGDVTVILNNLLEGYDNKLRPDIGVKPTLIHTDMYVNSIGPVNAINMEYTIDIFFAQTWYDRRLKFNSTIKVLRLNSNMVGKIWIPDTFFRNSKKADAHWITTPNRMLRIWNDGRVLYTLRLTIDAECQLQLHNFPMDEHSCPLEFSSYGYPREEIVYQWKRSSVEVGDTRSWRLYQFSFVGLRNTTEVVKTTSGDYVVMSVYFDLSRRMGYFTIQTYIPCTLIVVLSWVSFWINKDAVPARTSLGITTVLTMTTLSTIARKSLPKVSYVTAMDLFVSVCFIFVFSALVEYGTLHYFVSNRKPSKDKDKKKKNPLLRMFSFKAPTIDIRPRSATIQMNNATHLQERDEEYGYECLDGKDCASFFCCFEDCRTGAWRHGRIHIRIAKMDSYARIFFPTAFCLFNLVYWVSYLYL
T1 sequence (P28472 whole entry): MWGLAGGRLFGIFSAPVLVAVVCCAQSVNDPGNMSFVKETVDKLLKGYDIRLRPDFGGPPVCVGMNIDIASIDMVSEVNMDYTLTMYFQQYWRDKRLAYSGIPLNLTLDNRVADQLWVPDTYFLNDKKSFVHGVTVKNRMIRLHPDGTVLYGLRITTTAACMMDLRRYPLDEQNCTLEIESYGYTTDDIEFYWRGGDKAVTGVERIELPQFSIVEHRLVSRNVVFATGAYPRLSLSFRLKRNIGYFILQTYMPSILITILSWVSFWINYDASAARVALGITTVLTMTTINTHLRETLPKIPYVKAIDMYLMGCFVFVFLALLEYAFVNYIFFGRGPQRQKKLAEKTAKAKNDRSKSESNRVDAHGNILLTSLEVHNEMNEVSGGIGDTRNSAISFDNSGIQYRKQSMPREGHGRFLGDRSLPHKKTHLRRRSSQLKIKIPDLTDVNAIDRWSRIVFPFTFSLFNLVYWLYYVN
T1 sequence (P47869 whole entry): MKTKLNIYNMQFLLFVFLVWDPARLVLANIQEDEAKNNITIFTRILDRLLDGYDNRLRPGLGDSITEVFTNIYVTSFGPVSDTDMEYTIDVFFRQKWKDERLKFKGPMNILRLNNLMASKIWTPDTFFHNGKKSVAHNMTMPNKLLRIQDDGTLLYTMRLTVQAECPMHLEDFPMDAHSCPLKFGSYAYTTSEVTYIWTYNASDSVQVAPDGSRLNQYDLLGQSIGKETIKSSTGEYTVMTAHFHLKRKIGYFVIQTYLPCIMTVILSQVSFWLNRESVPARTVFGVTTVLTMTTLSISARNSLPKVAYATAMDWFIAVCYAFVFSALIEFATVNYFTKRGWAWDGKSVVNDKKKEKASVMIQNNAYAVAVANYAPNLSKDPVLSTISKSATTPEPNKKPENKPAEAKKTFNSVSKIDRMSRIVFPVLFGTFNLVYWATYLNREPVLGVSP
Procedure, shortened: (§1)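 Competition binding against [3H]Ro15-1788 on cloned human α1/α2/α3/α5 β3γ2S receptors stably expressed in L(tk-) cells. Six to eight test concentrations spaced in half-log steps. Ki given as mean (SEM), n = 3-5, reported to two significant figures.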

[2] = molecular target: T2, GABA-A receptor; alpha-5/beta-3/gamma-2 (Homo sapiens, UniProt P18507+P28472+P31644); experiment: Inhibition of [3H]Ro-151788 binding to human GABA A receptor (alpha-5-beta-3-gamma-2) stably expressed in L(tk-) cells.; type: cell-based; procedure, shortened: as §1
T2 sequence (P18507 whole entry): T1 sequence (P18507 whole entry)
T2 sequence (P28472 whole entry): T1 sequence (P28472 whole entry)
T2 sequence (P31644 whole entry): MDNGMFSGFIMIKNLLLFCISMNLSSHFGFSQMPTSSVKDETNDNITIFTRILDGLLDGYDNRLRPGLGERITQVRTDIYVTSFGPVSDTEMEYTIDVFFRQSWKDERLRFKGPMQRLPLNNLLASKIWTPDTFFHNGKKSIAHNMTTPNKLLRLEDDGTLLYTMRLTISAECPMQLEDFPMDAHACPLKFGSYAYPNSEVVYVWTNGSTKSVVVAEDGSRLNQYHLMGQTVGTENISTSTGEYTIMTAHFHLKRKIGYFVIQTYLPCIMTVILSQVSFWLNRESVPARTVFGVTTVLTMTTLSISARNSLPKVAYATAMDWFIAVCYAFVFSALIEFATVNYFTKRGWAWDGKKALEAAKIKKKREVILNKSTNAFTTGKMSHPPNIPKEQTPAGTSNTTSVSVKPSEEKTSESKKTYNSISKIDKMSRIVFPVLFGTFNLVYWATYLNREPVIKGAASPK

[3] = molecular target: T3, GABA-A receptor; alpha-1/beta-3/gamma-2 (Homo sapiens, UniProt P14867+P18507+P28472); experiment: Displacement of [3H]Ro-151788 from human GABA-A receptor alpha-1-beta-3-gamma-2 subunits expressed in L(tk-) cells (<50% inhibition at 100 uM); type: cell-based
T3 sequence (P14867 whole entry): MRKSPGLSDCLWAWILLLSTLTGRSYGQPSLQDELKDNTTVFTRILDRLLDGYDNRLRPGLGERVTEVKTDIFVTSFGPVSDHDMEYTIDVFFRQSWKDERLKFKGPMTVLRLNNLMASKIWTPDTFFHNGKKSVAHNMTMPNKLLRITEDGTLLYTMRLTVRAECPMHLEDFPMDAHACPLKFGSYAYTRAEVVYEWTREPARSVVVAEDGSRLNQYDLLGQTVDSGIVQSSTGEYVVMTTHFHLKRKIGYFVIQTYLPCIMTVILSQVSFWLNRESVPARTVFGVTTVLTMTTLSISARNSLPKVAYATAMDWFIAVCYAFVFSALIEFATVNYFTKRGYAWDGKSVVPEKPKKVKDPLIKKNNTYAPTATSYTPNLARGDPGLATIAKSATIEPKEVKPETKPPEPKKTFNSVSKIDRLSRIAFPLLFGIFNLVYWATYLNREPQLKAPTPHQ
T3 sequence (P18507 whole entry): T1 sequence (P18507 whole entry)
T3 sequence (P28472 whole entry): T1 sequence (P28472 whole entry)

[4] = molecular target: T4, GABA-A receptor; alpha-3/beta-3/gamma-2 (Homo sapiens, UniProt P18507+P28472+P34903); experiment: Binding affinity by displacement of [3H]Ro-151788 from recombinant human gamma-aminobutyric-acid A receptor alpha3,beta3,gamma2 stably expressed in L cells; type: cell-based; procedure, shortened: as §1
T4 sequence (P18507 whole entry): T1 sequence (P18507 whole entry)
T4 sequence (P28472 whole entry): T1 sequence (P28472 whole entry)
T4 sequence (P34903 whole entry): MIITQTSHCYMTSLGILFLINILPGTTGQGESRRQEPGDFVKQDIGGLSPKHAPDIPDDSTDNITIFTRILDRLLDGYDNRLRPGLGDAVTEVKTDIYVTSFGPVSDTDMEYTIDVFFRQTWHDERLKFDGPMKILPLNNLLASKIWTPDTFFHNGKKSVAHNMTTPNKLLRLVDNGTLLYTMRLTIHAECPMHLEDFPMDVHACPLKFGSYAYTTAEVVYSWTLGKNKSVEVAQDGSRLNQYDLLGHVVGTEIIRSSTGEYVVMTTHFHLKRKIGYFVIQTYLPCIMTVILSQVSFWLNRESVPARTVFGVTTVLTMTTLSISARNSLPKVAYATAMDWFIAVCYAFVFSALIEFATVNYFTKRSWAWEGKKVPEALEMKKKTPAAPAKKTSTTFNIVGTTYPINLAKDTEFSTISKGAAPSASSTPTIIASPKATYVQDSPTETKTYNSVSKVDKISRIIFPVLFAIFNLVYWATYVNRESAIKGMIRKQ

[5] = molecular target: T3, GABA-A receptor; alpha-1/beta-3/gamma-2; experiment: Displacement of [3H]Ro-151788 from human GABA-A receptor alpha-1-beta-3-gamma-2 subunits expressed in L(tk-) cells; type: cell-based; procedure, shortened: as §1
[6] = molecular target: T5, GABA-A receptor; alpha-1/beta-3/gamma-2 (Homo sapiens) (UniProt P14867+P18507+P28472); experiment: Modulatory effect on coapplication with GABA at human Gamma-aminobutyric acid A receptor alpha-1-beta-3-gamma-2 expressed in Xenopus oocytes; type: cell-based; settings: Oocyte
Procedure, shortened: (§2)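 Two-electrode voltage clamp of Xenopus oocytes transiently expressing human α1, α2 or α3 β3γ2S receptors. Test compound is co-applied with GABA at its EC20 (GABA range 4-30 µM). Result is the % change in GABA current, mean (SEM), n = 3-7, at the stated test compound concentration (µM).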

[7] = molecular target: T3, GABA-A receptor; alpha-1/beta-3/gamma-2; experiment: Inhibition of [3H]Ro-151788 binding to human GABA A receptor (alpha-1-beta-3-gamma-2) stably expressed in L(tk-) cells.; type: cell-based
[8] = molecular target: GABA-A receptor; alpha-2/beta-3/gamma-2 (Homo sapiens) (UniProt P18507+P28472+P47869); experiment: Modulatory effect on coapplication with GABA at human Gamma-aminobutyric acid A receptor alpha-2-beta-3-gamma-2 expressed inXenopus oocytes; type: cell-based; settings: Oocyte; procedure, shortened: as §2
[9] = molecular target: GABA-A receptor; alpha-3/beta-3/gamma-2 (Homo sapiens) (UniProt P18507+P28472+P34903); experiment: Modulatory effect on coapplication with GABA at human Gamma-aminobutyric acid A receptor alpha-3-beta-3-gamma-2 in Xenopus oocytes.; type: cell-based; settings: Oocyte; procedure, shortened: as §2
[10] = molecular target: T1, GABA-A receptor; alpha-2/beta-3/gamma-2; experiment: Displacement of [3H]Ro-151788 from human GABA-A receptor alpha-2-beta-3-gamma-2 subunits expressed in L(tk-) cells (<50% inhibition at 2 uM); type: cell-based
[11] = molecular target: T2, GABA-A receptor; alpha-5/beta-3/gamma-2; experiment: Displacement of [3H]Ro-151788 from human GABA-A receptor alpha-5-beta-3-gamma-2 subunits expressed in L(tk-) cells; type: cell-based; procedure, shortened: as §1
[12] = molecular target: T3, GABA-A receptor; alpha-1/beta-3/gamma-2; experiment: Displacement of [3H]Ro-151788 from human GABA-A receptor alpha-1-beta-3-gamma-2 subunits expressed in L(tk-) cells (<50% inhibition at 3 uM); type: cell-based
[13] = molecular target: T5, GABA-A receptor; alpha-1/beta-3/gamma-2 (Homo sapiens); experiment: Modulatory effect on coapplication with GABA at human Gamma-aminobutyric acid A receptor alpha-1-beta-3-gamma-2 in Xenopus oocyte.; procedure, shortened: as §2
[14] = molecular target: T1, GABA-A receptor; alpha-2/beta-3/gamma-2; experiment: Displacement of [3H]Ro-151788 from human GABA-A receptor alpha-2-beta-3-gamma-2 subunits expressed in L(tk-) cells; type: cell-based; procedure, shortened: as §1
[15] = molecular target: T3, GABA-A receptor; alpha-1/beta-3/gamma-2; experiment: Displacement of [3H]Ro-151788 from human GABA-A receptor alpha-1-beta-3-gamma-2 subunits expressed in L(tk-) cells (<50% inhibition at 10 uM); type: cell-based
[16] = molecular target: T2, GABA-A receptor; alpha-5/beta-3/gamma-2; experiment: Displacement of [3H]Ro-151788 from human GABA-A receptor alpha-5-beta-3-gamma-2 subunits expressed in L(tk-) cells (<50% inhibition at 2 uM); type: cell-based

| SMILES | pKi [1] | pKi [2] | pKi [4] | pKi [5] | percent modulation of GABA EC20 response [8] [%] | percent modulation of GABA EC20 response [9] [%] | pKi [11] | percent modulation of GABA EC20 response [13] [%] | other results |
| --- | --- | --- | --- | --- | --- | --- | --- | --- | --- |
| COc1ccc(-c2cc(C#N)c(O)nc2-c2ccc(N(C)C)cc2)cc1 | < 4.52 | < 6.18 | < 4.52 |  |  |  |  |  | pKi [3]: < 4.52 |
| COC(=O)c1cc(-c2ccc(OC)cc2)c(-c2cccnc2)n(C)c1=O | 7.12 | < 6.18 | 7.14 | 6.17 |  |  |  |  |  |
| COc1ccc(-c2cc(-c3cccs3)c(=O)n(C)c2-c2ccncc2)cc1 | 7.64 | 6.46 | 7.82 |  | 15 | 36 |  |  | EC20 [6]: 9%; pKi [7]: 7.52 |
| COc1ccc(-c2cc(-c3nc(C)no3)c(=O)n(C)c2-c2ccncc2)cc1 |  |  | < 6.00 |  |  |  | < 6.18 |  | pKi [10]: < 6.18; pKi [12]: < 6.00 |
| Cc1csc(-c2cc(-c3ccncc3)c(-c3ccncc3)n(C)c2=O)n1 |  |  | 8.17 | 7.62 |  | -4 | 6.57 | -23 | pKi [14]: 7.70 |
| COC(=O)c1cc(-c2ccc(OC)cc2)c(-c2ccccc2)n(C)c1=O | 6.47 | 6.41 | 6.68 | 6.20 |  |  |  |  |  |
| COC(=O)c1cc(-c2ccc(OC)cc2)c(-c2ccc(N(C)C)cc2)n(C)c1=O | 6.22 | < 6.18 | 6.60 |  | 81 | 132 |  | 181 | pKi [15]: < 5.52 |
| COc1ccc(-c2cc(C#N)c(=O)n(C)c2-c2ccc(N(C)C)cc2)cc1 | 5.74 |  | 6.07 |  | -16 | 8 |  | 7 | pKi [16]: < 6.18 |
| COc1ccc(-c2cc(-c3cc(C)cs3)c(=O)n(C)c2-c2ccncc2)cc1 |  |  | 7.64 |  |  |  | 6.47 |  | pKi [14]: 7.42; pKi [7]: 7.39 |

Source: ChEMBL document CHEMBL1136055, “3-Heteroaryl-2-pyridones: benzodiazepine site ligands with functional delectivity for alpha 2/alpha 3-subtypes of human GABA(A) receptor-ion channels” (J Med Chem, 2002)
